According to ChEMBL document CHEMBL4152296, “Synthesis, biological evaluation and molecular modeling of novel azaspiro dihydrotriazines as influenza virus inhibitors targeting the host factor dihydrofolate reductase (DHFR)” (Eur J Med Chem, 2018):
pEC50: −log10 of the molar value. Activity calls are given as the source filed them. No cut-off for these calls is given here.

Tests used:
[1] = tested on: Influenza B virus; assay: Antiviral activity against Influenza B virus B/Ned/537/05 infected in MDCK cells assessed as protection against virus-induced reduction in cell viability after 3 to 6 days by MTS assay; format: functional, organism-based; settings: B/Ned/537/05, MDCK
How it was run: (§1)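 MDCK cells seeded at 9000/well and infected one day later (semiconfluent) with 100 CCID50 virus. Medium was FCS-free Ultra MDCK with 2 μg/mL TPCK-trypsin. Serial five-fold compound dilutions (top 100 μM) were added with the virus, followed by 3–6 days at 35 °C. MTS read-out gave % protection versus virus and mock controls. EC50 was interpolated from semi-log curves; mean of two or three experiments.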

[2] = tested on: Human immunodeficiency virus; assay: Antiviral activity against HIV; format: functional, organism-based
[3] = Cytotoxicity against MDCK cells assessed as alterations in normal cell morphology measured after 3 to 6 days by microscopic analysis; format: cell-based, Canis lupus familiaris; settings: dog
How it was run: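 Uninfected MDCK cultures in FCS-free Ultra MDCK medium with trypsin received five-fold compound dilutions (up to […]) for 3–6 days at 35 °C. Microscopy scored morphology, and MCC was taken as the lowest concentration causing minimal rounding, shrinking or lysis.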

[4] = tested on: Coxsackievirus B4; assay: Antiviral activity against Coxsackie B4 virus infected in human HeLa cells assessed as inhibition of virus-induced cytopathic effect after 3 to 6 days by MTS assay; format: functional, organism-based
[5] = tested on: Human alphaherpesvirus 1; assay: Antiviral activity against Herpes simplex virus type 1 infected in human HEL299 cells assessed as inhibition of virus-induced cytopathic effect after 3 to 6 days by MTS assay; format: functional, organism-based
[6] = tested on: Respiratory syncytial virus; assay: Antiviral activity against Respiratory syncytial virus Long infected in human HeLa cells assessed as inhibition of virus-induced cytopathic effect after 3 to 6 days by MTS based microscopy; format: functional, organism-based
[7] = tested on: Sindbis virus; assay: Antiviral activity against Sindbis virus infected in African green monkey Vero cells assessed as inhibition of virus-induced cytopathic effect after 3 to 6 days by MTS assay; format: functional, organism-based
[8] = tested on: Punta Toro virus; assay: Antiviral activity against Punta Toro virus infected in African green monkey Vero cells assessed as inhibition of virus-induced cytopathic effect after 3 to 6 days by MTS assay; format: functional, organism-based
[9] = tested on: Human alphaherpesvirus 2; assay: Antiviral activity against Herpes simplex virus type 2 infected in human HEL299 cells assessed as inhibition of virus-induced cytopathic effect after 3 to 6 days by MTS assay; format: functional, organism-based
[10] = tested on: Vaccinia virus; assay: Antiviral activity against Vaccinia virus infected in human HEL299 cells assessed as inhibition of virus-induced cytopathic effect after 3 to 6 days by MTS assay; format: functional, organism-based; settings: Orthopoxvirus vaccinia
[11] = tested on: Mammalian orthoreovirus 1; assay: Antiviral activity against Reovirus-1 infected in African green monkey Vero cells assessed as inhibition of virus-induced cytopathic effect after 3 to 6 days by MTS assay; format: functional, organism-based
[12] = tested on: Yellow fever virus; assay: Antiviral activity against Yellow fever virus infected in African green monkey Vero cells assessed as inhibition of virus-induced cytopathic effect after 3 to 6 days by MTS assay; format: functional, organism-based
[13] = tested on: Vero; assay: Cytotoxicity against African green monkey Vero cells assessed as reduction in cell viability measured after 3 to 6 days by MTS assay; format: cell-based; settings: chlorocebus sabaeus
[14] = tested on: Human coronavirus 229E; assay: Antiviral activity against Human coronavirus 229E infected in human HEL299 cells assessed as inhibition of virus-induced cytopathic effect after 3 to 6 days by MTS assay; format: functional, organism-based
[15] = tested on: Human respirovirus 3; assay: Antiviral activity against Parainfluenza virus 3 infected in African green monkey Vero cells assessed as inhibition of virus-induced cytopathic effect after 3 to 6 days by MTS assay; format: functional, organism-based
[16] = tested on: Human adenovirus 2; assay: Antiviral activity against Human adenovirus type 2 infected in human HEL299 cells assessed as inhibition of virus-induced cytopathic effect after 3 to 6 days by MTS assay; format: functional, organism-based
[17] = tested on: Influenza A virus; assay: Antiviral activity against Influenza A virus (A/Puerto Rico/8/34(H1N1)) infected in MDCK cells assessed as protection against virus-induced reduction in cell viability after 3 to 6 days by MTS assay; format: functional, organism-based; settings: A/Puerto Rico/8/1934(H1N1); how it was run: as §1
[18] = tested on: Vesicular stomatitis virus; assay: Antiviral activity against Vesicular stomatitis virus infected in human HEL299 cells assessed as inhibition of virus-induced cytopathic effect after 3 to 6 days by MTS assay; format: functional, organism-based
[19] = Cytotoxicity against human HeLa cells assessed as alterations in normal cell morphology measured after 3 to 6 days by microscopic analysis; format: cell-based
How it was run: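 Mock-infected HeLa cultures in 2% FCS medium received serial five-fold dilutions […] for 3–6 days at 37 °C. MCC was the lowest concentration giving microscopically visible minimal change in cell morphology (rounding, shrinking, lysis).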

[20] = tested on: MDCK; assay: Cytotoxicity against MDCK cells assessed as reduction in cell viability measured after 3 to 6 days by MTS assay; format: cell-based, Canis lupus familiaris; settings: dog
How it was run: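 Mock-infected MDCK plates were run in parallel (FCS-free Ultra MDCK medium with TPCK-trypsin) with serial five-fold dilutions up to […], 35 °C for 3–6 days. CC50 was interpolated from semi-log dose-response curves; mean of two or three experiments.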

COCCN1C(N)=NC(N)=NC12CCN(C(=O)C1CC1)CC2
pEC50 [1]: < 4.00 | Activity [2]: inactive | MCC [3]: > 100 µM | Activity [4]: inactive | Activity [5]: inactive | pEC50 [6]: < 4.00 | Activity [7]: inactive | Activity [8]: inactive | Activity [9]: inactive | Activity [10]: inactive | Activity [11]: inactive | Activity [12]: inactive | Activity [13]: Non-Toxic | Activity [14]: inactive | Activity [15]: inactive | Activity [16]: inactive | pEC50 [17]: < 4.00 | Activity [18]: inactive | MCC [19]: > 100 µM | CC50 [20]: > 100 µM

CC(=O)N[C@H]1[C@H]([C@H](O)[C@H](O)CO)OC(C(=O)O)=C[C@@H]1N=C(N)N [ZANAMIVIR]
pEC50 [1]: 6.85 | MCC [3]: > 100 µM | pEC50 [17]: 5.89 | CC50 [20]: > 100 µM

CCCCC(=O)N1CCC2(CC1)N=C(N)N=C(N)N2c1cccc(OC)c1
pEC50 [1]: 4.55 | Activity [2]: inactive | MCC [3]: ≥ 100 µM | Activity [4]: inactive | Activity [5]: inactive | pEC50 [6]: < 4.00 | Activity [7]: inactive | Activity [8]: inactive | Activity [9]: inactive | Activity [10]: inactive | Activity [11]: inactive | Activity [12]: inactive | Activity [13]: Non-Toxic | Activity [14]: inactive | Activity [15]: inactive | Activity [16]: inactive | pEC50 [17]: < 4.00 | Activity [18]: inactive | MCC [19]: > 100 µM | CC50 [20]: > 100 µM

CC(C)(C)OC(=O)N1CCC2(CC1)N=C(N)N=C(N)N2c1cccc(Cl)c1
pEC50 [1]: 4.62 | Activity [2]: inactive | MCC [3]: ≥ 20 µM | Activity [4]: inactive | Activity [5]: inactive | pEC50 [6]: < 4.00 | Activity [7]: inactive | Activity [8]: inactive | Activity [9]: inactive | Activity [10]: inactive | Activity [11]: inactive | Activity [12]: inactive | Activity [13]: Non-Toxic | Activity [14]: inactive | Activity [15]: inactive | Activity [16]: inactive | pEC50 [17]: 4.96 | Activity [18]: inactive | MCC [19]: > 100 µM | CC50 [20]: > 100 µM

CC(C)(C)OC(=O)N1CCC2(CC1)N=C(N)N=C(N)N2Cc1cccc(Cl)c1
pEC50 [1]: < 4.00 | Activity [2]: inactive | MCC [3]: > 100 µM | Activity [4]: inactive | Activity [5]: inactive | pEC50 [6]: < 4.00 | Activity [7]: inactive | Activity [8]: inactive | Activity [9]: inactive | Activity [10]: inactive | Activity [11]: inactive | Activity [12]: inactive | Activity [13]: Non-Toxic | Activity [14]: inactive | Activity [15]: inactive | Activity [16]: inactive | pEC50 [17]: < 4.00 | Activity [18]: inactive | MCC [19]: > 100 µM | CC50 [20]: > 100 µM

COCCN1C(N)=NC(N)=NC12CCN(C(=O)NC1CCC(C)CC1)CC2 (centres undefined)
pEC50 [1]: < 4.00 | Activity [2]: inactive | MCC [3]: > 100 µM | Activity [4]: inactive | Activity [5]: inactive | pEC50 [6]: < 4.00 | Activity [7]: inactive | Activity [8]: inactive | Activity [9]: inactive | Activity [10]: inactive | Activity [11]: inactive | Activity [12]: inactive | Activity [13]: Non-Toxic | Activity [14]: inactive | Activity [15]: inactive | Activity [16]: inactive | pEC50 [17]: < 4.00 | Activity [18]: inactive | MCC [19]: > 100 µM | CC50 [20]: > 100 µM

NC1=NC2(CCN(C(=O)c3ccc4ccccc4c3)CC2)N(c2cccc(Cl)c2)C(N)=N1
pEC50 [1]: 5.40 | Activity [2]: inactive | MCC [3]: ≥ 4 µM | Activity [4]: inactive | Activity [5]: inactive | pEC50 [6]: < 4.00 | Activity [7]: inactive | Activity [8]: inactive | Activity [9]: inactive | Activity [10]: inactive | Activity [11]: inactive | Activity [12]: inactive | Activity [13]: Non-Toxic | Activity [14]: inactive | Activity [15]: inactive | Activity [16]: inactive | pEC50 [17]: 4.55 | Activity [18]: inactive | MCC [19]: ≥ 100 µM | CC50 [20]: > 100 µM
